Source: ChEMBL document CHEMBL1148185, “New cyanocyclines from a cyanide-treated broth of Streptomyces lusitanus” (1993)
Converted amounts (≈) assume the structure as drawn. The source made the active and inactive calls. The rule behind the calls is not given here.

Assays:
Format in all cases: functional
Serratia marcescens = test: Antibacterial activity against Serratia marcescens ATCC 13880 after 16 to 20 hrs
How it was run: (§1)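 Broth microdilution MIC. Bacteria grown in brain heart infusion (BHI) broth at 37° for 24 h, then subcultured into fresh BHI for 8 h. Cultures diluted in 0.9% NaCl to McFarland 0.5 (ca. 10^8 cfu/ml), then diluted 20-fold in BHI. Two-fold antibiotic dilution series; 50 μl drug plus 50 μl culture per well. Incubated at 37° for 16–20 h.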

Enterococcus faecalis = test: Antibacterial activity against Streptococcus faecalis ATCC 29212 after 16 to 20 hrs; how it was run: as §1
Bacillus subtilis = test: Antibacterial activity against Bacillus subtilis ATCC 6633 after 16 to 20 hrs; how it was run: as §1
Micrococcus luteus = test: Antibacterial activity against Micrococcus luteus ATCC 4698 after 16 to 20 hrs; how it was run: as §1
Proteus vulgaris = test: Antibacterial activity against Proteus vulgaris after 16 to 20 hrs; how it was run: as §1
Escherichia coli = test: Antibacterial activity against Escherichia coli ATCC 10536 after 16 to 20 hrs; how it was run: as §1
Klebsiella pneumoniae = test: Antibacterial activity against Klebsiella pneumoniae A-''AD'' after 16 to 20 hrs; how it was run: as §1

Structure (SMILES)	Activity (Serratia marcescens)	Activity (Enterococcus faecalis)	Activity (Bacillus subtilis)	Activity (Micrococcus luteus)	Activity (Proteus vulgaris)	Activity (Escherichia coli)	Activity (Klebsiella pneumoniae)	MIC (Serratia marcescens) [µg/mL]	MIC (Enterococcus faecalis) [µg/mL]	MIC (Bacillus subtilis) [µg/mL]	MIC (Micrococcus luteus) [µg/mL]	MIC (Proteus vulgaris) [µg/mL]	MIC (Escherichia coli) [µg/mL]	MIC (Klebsiella pneumoniae) [µg/mL]
COc1c(C)c(OC)c2c(c1OC)[C@@H](CO)N1[C@H]3[C@@H]4[C@@H](C[C@H]([C@H]1C#N)N4C)[C@@H]1OCCN1[C@@H]23	inactive	inactive	inactive	inactive	inactive	inactive	inactive							
COC1=C(C)C(=O)C2=C(C1=O)[C@@H](CO)N1[C@H]3[C@@H]4[C@@H](C[C@H]([C@H]1C#N)N4C)[C@H](C#N)N(CCO)[C@@H]23 [CYANOCYCLINE D]								0.25 (≈ 0.551 µM)	0.25 (≈ 0.551 µM)	0.061 (≈ 0.135 µM)	0.125 (≈ 0.276 µM)	0.5 (≈ 1.1 µM)	0.5 (≈ 1.1 µM)	0.125 (≈ 0.276 µM)
COC1=C(C)C(=O)C2=C(C1=O)[C@@H](CO)N1[C@H]3[C@H]4[C@@H](C[C@H]([C@H]1C#N)N4C)[C@@H]1OCCN1[C@@H]23 [CYANOCYCLINE A]								0.5 (≈ 1.17 µM)	0.25 (≈ 0.586 µM)	0.031 (≈ 0.0727 µM)	0.031 (≈ 0.0727 µM)	0.25 (≈ 0.586 µM)	0.125 (≈ 0.293 µM)	0.125 (≈ 0.293 µM)
COc1c(C)c(O)c2c(c1O)[C@@H](CO)N1[C@H]3[C@@H]4[C@@H](C[C@H]([C@H]1C#N)N4C)[C@@H]1OCCN1[C@@H]23	Active	Active	Active	Active	Active	Active	Active							
COc1c(C)c(O)c2c(c1O)[C@@H](CO)N1[C@H]3[C@@H]4[C@@H](C[C@H]([C@H]1O)N4C)[C@@H]1OCCN1[C@@H]23	Active	Active	Active	Active	Active	Active	Active							
COC1=C(C)C(=O)C2=C(C1=O)[C@@H](CO)N1[C@H]3[C@H]4N[C@H](C[C@H]4[C@@H]4OCCN4[C@@H]23)[C@@H]1O	Active	Active	Active	Active	Active	Active	Active							
COC1=C(C)C(=O)C2=C(C1=O)[C@@H](CO)N1[C@H]3[C@H]4N[C@H](C[C@H]4[C@@H]4OCCN4[C@@H]23)[C@H]1C#N [CYANOCYCLINE B]								0.5 (≈ 1.21 µM)	0.25 (≈ 0.606 µM)	0.016 (≈ 0.0388 µM)	0.063 (≈ 0.153 µM)	1 (≈ 2.42 µM)	0.25 (≈ 0.606 µM)	0.031 (≈ 0.0752 µM)
